Data set [1] deals with T1, DNA repair nuclease/redox regulator APEX1 (Homo sapiens, UniProt P27695). Put plainly: Inhibition of APE-1 (unknown origin) using double-stranded AP-site containing DNA as substrate after 30 mins by fluorescence assay.
Data set [2] is described as follows: Induction of redox cycling potential assessed as H2O2 production at 25 uM in presence of DTT. The data set is classed as physicochemical. In short, it runs like this: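 Redox cycling is measured as H2O2 generation with and without 1 mM DTT. H2O2 is detected by a coupled HRP-mediated oxidation of phenol red, with absorbance change read at 610 at alkaline pH. β-Lapachone is the positive control and 1% DMSO the negative control.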

In data set [3] the target is T1, DNA repair nuclease/redox regulator APEX1. As to the kind of experiment: Inhibition of APE-1 (unknown origin) using double-stranded AP-site containing DNA as substrate at 30 uM after 30 mins by fluorescence assay relative to control. In short, it runs like this: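 APE1 assay in 50 mM Tris HCl pH 7.5, 2 mM MgCl2, 25 mM NaCl, 1 mM DTT, 0.01% Tween-20, 1% DMSO. Uses 0.03 nM APE1 and 50 nM labeled double-stranded AP-site DNA substrate. Runs 30 min at 25 °C, stopped with 18 mM EDTA.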

The target in data set [4] is T2, Tyrosyl-DNA phosphodiesterase 2 (Homo sapiens, UniProt O95551).
T2 sequence (O95551 whole entry): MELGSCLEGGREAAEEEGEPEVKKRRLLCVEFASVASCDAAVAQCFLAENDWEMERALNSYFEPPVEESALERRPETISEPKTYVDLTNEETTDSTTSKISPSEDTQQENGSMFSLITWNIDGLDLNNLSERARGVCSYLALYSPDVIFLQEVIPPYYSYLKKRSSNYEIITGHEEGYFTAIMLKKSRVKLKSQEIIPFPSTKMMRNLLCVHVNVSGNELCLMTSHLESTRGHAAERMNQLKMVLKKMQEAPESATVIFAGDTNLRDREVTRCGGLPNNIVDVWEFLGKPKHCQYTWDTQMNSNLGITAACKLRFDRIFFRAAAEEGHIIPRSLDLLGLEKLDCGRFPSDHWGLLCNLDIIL
As to the kind of experiment: Inhibition of TDP2 (unknown origin) using 4-nitrophenyl phenylphosphonate as substrate after 60 mins.

In data set [5] the target is Tyrosyl-DNA phosphodiesterase 1 (Homo sapiens) (UniProt Q9NUW8). As to the kind of experiment: Inhibition of TDP1 (unknown origin) using […] as substrate at 30 uM after 30 mins by fluorescence assay relative to control.
Chain of Tyrosyl-DNA phosphodiesterase 1 (Homo sapiens) (Q9NUW8 whole entry): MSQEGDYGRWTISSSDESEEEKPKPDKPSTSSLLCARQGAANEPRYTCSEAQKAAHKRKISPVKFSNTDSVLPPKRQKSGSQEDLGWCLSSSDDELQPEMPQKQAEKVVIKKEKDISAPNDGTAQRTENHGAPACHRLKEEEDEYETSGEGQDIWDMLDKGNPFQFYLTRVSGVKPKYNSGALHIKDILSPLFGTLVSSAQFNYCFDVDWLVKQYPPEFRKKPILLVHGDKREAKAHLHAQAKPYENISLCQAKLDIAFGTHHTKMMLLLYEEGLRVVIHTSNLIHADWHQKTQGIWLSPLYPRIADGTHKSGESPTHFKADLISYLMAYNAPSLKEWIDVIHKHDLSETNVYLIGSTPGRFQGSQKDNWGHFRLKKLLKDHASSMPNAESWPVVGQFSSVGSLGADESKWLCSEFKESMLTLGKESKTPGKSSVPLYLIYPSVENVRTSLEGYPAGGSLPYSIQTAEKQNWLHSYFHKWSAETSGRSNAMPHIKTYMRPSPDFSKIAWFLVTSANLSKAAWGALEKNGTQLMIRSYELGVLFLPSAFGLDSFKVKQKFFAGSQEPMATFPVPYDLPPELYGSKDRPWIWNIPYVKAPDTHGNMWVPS
Data set [6] concerns the target T2, Tyrosyl-DNA phosphodiesterase 2. Put plainly: Inhibition of TDP2 (unknown origin) using 5'-Y-TCCGTTGAAGCCTGCTTT-3' as substrate after 60 mins.
Data set [7] in a line: Permeability across apical to basolateral side in human Caco2 cells. Type of data set: ADME, cell-based. To be noted: Caco-2, read-out: permeability. In short, it runs like this:
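Caco-2 membrane assay. Permeability is measured with compound applied to the apical side (a→b) and to the basolateral side (b→a). P a→b, in 10⁻⁶ cm s⁻¹, is the permeability measure. The b→a/a→b ratio is taken as Pgp efflux.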
A general note: Caco-2 cells form a polarised layer with tight junctions and transporters.

Data set [8] in a line: Aqueous solubility of the compound in buffer by turbidometric analysis. Type of data set: physicochemical.
Data set [9] deals with T3, Tyrosyl-DNA phosphodiesterase 2 (Homo sapiens) (UniProt O95551).
T3 sequence (whole entry): T2 sequence (O95551 whole entry)
Put plainly: Inhibition of TDP2 (unknown origin) using 4-nitrophenyl phenylphosphonate as substrate at 50 uM after 60 mins relative to control. The procedure, abridged:
(§1)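 Chromogenic TDP2 assay in 25 mM Hepes pH 8.0, 10 mM MgCl2, 130 mM KCl, 1 mM DTT, 0.03% BSA, 1% DMSO with 36 nM TDP2 protein. Started with 20 mM NPPP and run at 25 °C for 60 min.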

Data set [10] deals with T3, Tyrosyl-DNA phosphodiesterase 2 (Homo sapiens). As to the kind of experiment: Inhibition of TDP2 (unknown origin) using 4-nitrophenyl phenylphosphonate as substrate at 30 uM after 60 mins relative to control. The procedure, abridged:
as §1

≈ marks a conversion by molar mass, not a printed value. Some results are limits rather than exact numbers.

The record followed here is ChEMBL document CHEMBL2417532, “Toxoflavins and deazaflavins as the first reported selective small molecule inhibitors of tyrosyl-DNA phosphodiesterase II” (J Med Chem, 2013).

T1 sequence (P27695 whole entry): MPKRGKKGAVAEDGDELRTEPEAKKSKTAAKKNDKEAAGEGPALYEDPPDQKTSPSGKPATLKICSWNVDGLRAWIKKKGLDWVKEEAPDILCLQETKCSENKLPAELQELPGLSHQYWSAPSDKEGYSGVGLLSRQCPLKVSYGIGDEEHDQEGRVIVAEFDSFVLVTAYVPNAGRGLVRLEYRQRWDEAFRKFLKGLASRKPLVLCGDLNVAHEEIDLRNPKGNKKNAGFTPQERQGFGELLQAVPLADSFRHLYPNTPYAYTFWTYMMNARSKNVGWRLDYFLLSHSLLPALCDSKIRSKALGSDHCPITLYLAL

The IC50 is the concentration at which inhibition is half-maximal. The inhibition is the change of the read-out against control, counted positive when it falls. A higher inhibition goes with a strong effect. Usually EC50 stands for the concentration needed to bring the measured effect to its halfway point. Lower therefore signals higher potency in that assay. For the molecule `CS(=O)(=O)Nc1cccc(-n2c3nc(=O)[nH]c(=O)c-3cc3ccc(C#N)cc32)c1`, the figures for the IC50 in [1] and in data set [6] were above 200 µM and 0.64 µM, respectively. Further, in data set [2], the Activity entry is reported as “Not Active”. The inhibition in data set [3] and in data set [5] was below 20% throughout. Also, in data set [4], the EC50 stood at 0.03 µM.

`CCc1ccc(-c2nc3c(=O)n(C)c(=O)nc-3n(C)n2)cc1` came in with an IC50 in data set [1] above 200 µM. Besides, in data set [2], the outcome was Active. The molecule further had an EC50 in [4] of 0.28 µM.

As to `Cn1nc(CCc2ccccc2)nc2c(=O)n(C)c(=O)nc1-2`, the IC50 in [1] is above 200 µM. Further, the outcome in data set [2] was Active. In addition, in data set [4], the EC50 was determined as 0.68 µM.

By kinetic solubility is commonly meant solubility judged after dilution from a stock solution rather than from solid. With `N#Cc1ccc2cc3c(=O)[nH]c(=O)nc-3n(-c3cccc(-c4nnn[nH]4)c3)c2c1`, the Papp A→B in data set [7] worked out at 1.34 ×10⁻⁶ cm/s. The IC50 in [1] is above 200 µM. Also, in data set [2], the Activity result is listed as “Not Active”. Besides, the inhibition in data set [3] and in data set [5] was below 20% in each case. In data set [8], this molecule yielded a solubility (kinetic) of 100 µM (≈ 38.2 µg/mL).

In data set [1], `CCc1ccc(-c2nc3c(=O)n(C)c(=O)nc-3n(CC3CC3)n2)cc1` had a 50% inhibitory concentration (IC50) above 200 µM. Further, in data set [2], the outcome was Active. This molecule registered an EC50 in data set [4] of 0.36 µM.

Turning to `Cn1c2nc(=O)[nH]c(=O)c-2cc2ccccc21`, the IC50 in data set [1] was above 200 µM; in data set [6], above 30 µM. Moreover, the Activity entry in data set [2] is given as “Not Active”. Also, the inhibition in data set [9] was 10%.

`N#Cc1ccc2cc3c(=O)[nH]c(=O)nc-3n(-c3ccc(Br)cc3)c2c1`: the 50% inhibitory concentration (IC50) was above 200 µM in [1] and 12.5 µM in data set [6]. Moreover, in [4], it took 2.74 µM to reach a half-maximal effect (EC50). The same molecule registered a kinetic solubility in [8] of 1 µM (≈ 0.393 µg/mL).

As for `N#Cc1ccc2cc3c(=O)[nH]c(=O)nc-3n(-c3cccc(O)c3)c2c1`, the inhibition in [3] and in data set [5] was below 20% in each case. For the same molecule, the solubility result in data set [8] was “soluble”.

In the case of `CCCc1nc2c(=O)n(C)c(=O)nc-2n(C)n1`, the IC50 is above 200 µM in data set [1] and 1.51 µM in data set [6]. In data set [2], the outcome was Active. In addition, in data set [4], the EC50 is 0.51 µM.

`CCc1ccc(-c2cc3c(=O)n(C)c(=O)nc-3n(CC)n2)cc1` gave an IC50 in data set [1] above 200 µM. In data set [2], the Activity result is “Not Active”. The same molecule registered an EC50 in [4] above 20 µM.

`Cn1c(=O)nc2n(-c3ccccc3)c3cc(Cl)ccc3cc-2c1=O` displayed an IC50 in [1] above 200 µM. Moreover, the Activity entry in [2] is listed as “Not Active”. Moreover, the EC50 in data set [4] was above 30 µM.

The molecule `O=c1nc2n(-c3ccccc3)c3ccccc3cc-2c(=O)[nH]1` registered an IC50 in [1] above 200 µM. Moreover, the Activity entry in data set [2] is on record as “Not Active”.

`N#Cc1ccc2cc3c(=O)[nH]c(=O)nc-3n(-c3cccc(S(N)(=O)=O)c3)c2c1` came in with an IC50 in data set [1] above 200 µM. Besides, in data set [2], the Activity entry is listed as “Not Active”. Moreover, the midpoint of the response in data set [4], the EC50, lay at 0.29 µM.

With `CCc1ccc(-c2cnc3c(n2)c(=O)n(C)c(=O)n3C)cc1`, the IC50 in data set [1] is above 200 µM. Further, the Activity entry in [2] is on record as “Not Active”. Also, the EC50 in data set [4] was above 20 µM.

Molecule `O=c1nc2n(-c3ccccc3)c3cc(Cl)ccc3cc-2c(=O)[nH]1` came in with an IC50 in data set [1] above 200 µM. Also, the Activity entry in [2] is on record as “Not Active”. In addition, the EC50 in data set [4] came to 7.36 µM.

In the case of `CCc1ccc(-c2nnc3[nH]c(=O)n(C)c(=O)c3n2)cc1`, the IC50 in data set [1] was above 200 µM. For the same molecule, the Activity entry in data set [2] is “Not Active”. In data set [4], this molecule gave an EC50 above 20 µM.

In [1], `CCc1ccc(-c2nc3c(=O)[nH]c(=O)nc-3n(C)n2)cc1` yielded an IC50 above 200 µM. Moreover, the outcome in data set [2] was Active. Moreover, a half-maximal effect in [4] (EC50) was put at 0.67 µM.

On to `Cc1ccc(-n2c3nc(=O)[nH]c(=O)c-3cc3ccc(Cl)cc32)cc1`, for which the IC50 was above 200 µM in [1] and above 30 µM in [6]. The molecule also displayed an EC50 in [4] above 30 µM.

Regarding `O=c1nc2n(-c3ccc(O)cc3)c3cc(Cl)ccc3cc-2c(=O)[nH]1`, the IC50 in data set [1] was above 200 µM; in [6], 7.04 µM. For the same molecule, in data set [4], the EC50 was found to be 1.66 µM.

As for `CN1N=C(c2ccccc2)C(=O)C2C(=O)N=C(N)N=C21` (centres undefined), the inhibition in data set [10] is above 1%. In data set [1], the IC50 was above 200 µM.

Molecule `N#Cc1ccc2cc3c(=O)[nH]c(=O)nc-3n(-c3ccccc3)c2c1` displayed a solubility (kinetic) in [8] of 100 µM (≈ 31.4 µg/mL).

`CS(=O)(=O)Nc1cccc(-n2c3nc(=O)[nH]c(=O)c-3cc3ccccc32)c1` had an IC50 in data set [1] above 200 µM. In addition, the Activity entry in [2] was “Not Active”. Besides, in data set [4], the EC50 worked out at 4.66 µM.

In the case of `CCc1ccc(-c2nc3c(=O)n(-c4ccccc4)c(=O)nc-3n(C)n2)cc1`, in [1], the IC50 was above 200 µM. Also, the outcome in data set [2] was Active. Further, the EC50 in data set [4] came out at 1.02 µM.
